Bioassay records: PubChem, Broad Institute
INS-1E ATP HTS: preserves ATP levels in cytokine-treated INS-1E cells; INS-1E cytokine-induced death, ATP luminescence, 48 h; normalised: neutral wells 0, positive control 100; hit rate 0.1% among 20,000; AID 488910; protection from cytokine-induced ATP loss, % at 10 µM;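 active = mean replicate protection from cytokine-induced ATP loss at least 50% and at least 75% of replicates each reaching 50%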
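Assay system – rat INS-1E insulinoma cell line · Quantity – 8000 cells per well · Buffer or medium – RPMI without phenol red, 5% FBS · Schedule – 48 h co-treatment, 10 min post-lysis read · Technique – luminescent ATP assay (CellTiter-Glo)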
A1 apoptosis 2: blocks A1, raising caspase activity; MEF A1-2A-BIM cells, caspase-Glo luminescence, 3 h; percent of clofoctol response, DMSO zero; caspase activation, % (test concentration not listed); 24,000 tested, under 10 active; AID 2465; in the data active = caspase activation above about 5.9%
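Evaluation: Caspase-3/7 activity from luminescence increase | Assay system: A1-2A-BIM mouse embryonic fibroblasts | Quantity: 2500 MEF cells/well | Medium: RPMI-1640 plus 10% FBS | Detection: Caspase-Glo 3/7 luminescence, 1 h at room temperature | Dosing: 50 nL compound per well, pinned | Timing: Cells settled overnight, compound exposure 3 h at 37 °C, 5% CO2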
T cruzi intra: inhibitors of intracellular Trypanosoma cruzi | intracellular Trypanosoma cruzi in host cells, plate reader | activity score (inhibition), % at 5.01 µM | hit rate 4.9% among 22,000 | AID 651903; in the data active = activity score above about 55%;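 also: parasites and compound incubated about four days before reading; 0% = median of neutral control wells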
Starred values were filed as active, the others as inactive; ? = inconclusive; . = no result given. The full list was thinned out, with hits kept by preference.

SMILES | INS-1E ATP HTS | A1 apoptosis 2 | T cruzi intra
C[C@H]1CN([C@@H](C)CO)C(=O)c2cc(NC(=O)NC3CCCCC3)ccc2O[C@H]1CN(C)Cc1ccc2c(c1)OCO2 | 5.2 | -0.2 | 58.4*
COc1ccc(/C=N/NC(=O)c2ccccc2O)cc1OC | -28.1 | 1.0 | -9.2
C[C@@H]1CN([C@H](C)CO)C(=O)c2cccc(NS(=O)(=O)c3cn(C)cn3)c2O[C@@H]1CN(C)C(=O)Nc1ccc2c(c1)OCO2 | 5.7 | 0.0 | -7.3
C[C@@H]1CCCCO[C@H](CN(C)S(=O)(=O)c2ccc(Cl)cc2)[C@H](C)CN([C@@H](C)CO)C(=O)c2cc(NC(=O)Nc3ccc(C(F)(F)F)cc3)ccc2O1 | . | 0.3 | .
C[C@@H]1CN([C@@H](C)CO)C(=O)Cc2cc(NC(=O)Nc3cccc4ccccc34)ccc2O[C@@H]1CN(C)C(=O)Nc1ccc(C(F)(F)F)cc1 | -30.3 | 0.8 | 46.0
C[C@H]1CN([C@@H](C)CO)C(=O)Cc2cc(NS(=O)(=O)c3ccc(Cl)cc3)ccc2O[C@@H]1CN(C)Cc1ccccc1 | 6.5 | . | 68.6*
C[C@@H]1CN([C@H](C)CO)C(=O)c2cc(NC(=O)Nc3ccc(C(F)(F)F)cc3)ccc2O[C@@H](C)CCCCO[C@H]1CN(C)Cc1ccc2c(c1)OCO2 | . | 0.9 | .
C[C@@H]1CN([C@@H](C)CO)C(=O)Cc2cc(NS(=O)(=O)c3ccc(Cl)cc3)ccc2O[C@H]1CN(C)Cc1ccc(Oc2ccccc2)cc1 | . | 0.7 | .
Cc1noc(C)c1S(=O)(=O)Nc1ccc2c(c1)C(=O)N([C@H](C)CO)C[C@H](C)[C@H](CN(C)Cc1ccc(C(F)(F)F)cc1)O2 | -12.1 | . | 63.1*
Cc1ccc(S(=O)(=O)N(C)C[C@H]2Oc3ccc(NC(=O)Nc4ccc(C(F)(F)F)cc4)cc3CC(=O)N([C@@H](C)CO)C[C@@H]2C)cc1 | -4.6 | . | 1.6
O=C(CCCCCC(=O)Nc1ccccc1O)N/N=C/c1cccc(B(O)O)c1 | 13.4 | 0.5 | -12.8
COc1ccc(/C=N/NC(=O)CCCCCCC(=O)Nc2ccccc2O)cc1O | -3.1 | 1.0 | 3.3
C[C@@H]1CN([C@@H](C)CO)C(=O)Cc2cc(NS(=O)(=O)c3ccc(F)cc3)ccc2O[C@H]1CN(C)Cc1ccc(Oc2ccccc2)cc1 | . | 0.6 | .
C[C@H]1CN([C@@H](C)CO)C(=O)CCCn2nncc2CO[C@H]1CN(C)Cc1ccc(Oc2ccccc2)cc1 | . | -1.0 | -13.9
C[C@@H]1CN([C@H](C)CO)C(=O)Cc2cc(NC(=O)Cc3cn(C)c4ccccc34)ccc2O[C@@H]1CN(C)Cc1ccc(Oc2ccccc2)cc1 | -55.3 | 1.3 | 65.3*
C[C@@H]1CCCCO[C@@H](CN(C)C(=O)Nc2ccc(C(F)(F)F)cc2)[C@@H](C)CN([C@H](C)CO)C(=O)c2cc(NC(=O)NC3CCCCC3)ccc2O1 | -15.8 | -1.0 | 75.9*
C[C@H](CO)N1C[C@H](C)[C@H](CN(C)S(=O)(=O)c2ccccc2)OCCCC[C@H](C)Oc2ccc(NC(=O)Nc3ccc(C(F)(F)F)cc3)cc2C1=O | . | -0.5 | .
O=C(NO)c1ccc(C(=O)N/N=C/c2ccccc2OCCO)cc1 | 8.2 | 1.3 | -6.6
C[C@@H]1CCCCO[C@H](CN(C)C(=O)Nc2ccc(C(F)(F)F)cc2)[C@@H](C)CN([C@H](C)CO)C(=O)c2cc(NC(=O)C3CCCCC3)ccc2O1 | -28.2 | . | 72.0*
C=C[C@@H](COC(C)=O)NS(=O)(=O)c1ccc(Br)cc1 | . | 0.2 | .
COc1ccc(/C=N/NC(=O)c2ccccn2)c(O)c1 | -118.8 | -12.6 | 34.7
C[C@H](CO)N1C[C@H](C)[C@@H](CN(C)Cc2ccc(Cl)c(Cl)c2)Oc2c(NC(=O)Nc3cccc4ccccc34)cccc2C1=O | -17.2 | -1.6 | 67.9*
C[C@@H]1CCCCO[C@H](CN(C)C(=O)Nc2ccc(C(F)(F)F)cc2)[C@@H](C)CN([C@H](C)CO)C(=O)c2cc(NC(=O)Nc3cccc4ccccc34)ccc2O1 | -6.6 | 1.0 | 67.2*
O=C(NO)c1ccc(C(=O)N/N=C/c2cccnc2)cc1 | -10.2 | . | 1.9
C[C@@H]1CN([C@H](C)CO)C(=O)c2cccc(NC(=O)C3CCCCC3)c2O[C@H]1CN(C)Cc1ccc(Oc2ccccc2)cc1 | -26.7 | -1.4 | 69.1*
SMILES | INS-1E ATP HTS | A1 apoptosis 2 | T cruzi intra
COCCOC(=O)N1C(=O)[C@@]2(c3cc(C#CC4(O)CCCCCC4)ccc31)[C@H](c1ccc(O)cc1)N1[C@H](c3ccccc3)[C@H](c3ccccc3)OC(=O)[C@H]1[C@@H]2C(N)=O | . | 0.5 | .
O=C(N/N=C/c1cccc(Oc2ccccc2)c1)c1ccccc1O | -8.5 | -6.4 | -15.4
O=C(CCCCC(=O)N/N=C/c1ccc(O)c(O)c1O)NO | 29.3 | -1.8 | ?
Cc1ccc(S(=O)(=O)N2CCC[C@H]2CN=[N+]=[N-])cc1 | . | 1.2 | .
C[C@H]1CN([C@@H](C)CO)C(=O)c2cc(N(C)C)ccc2O[C@@H]1CN(C)Cc1ccc(C(=O)Nc2ccccc2N)cc1 | 29.3 | . | 33.8
O=C(O)CCCCCC(=O)N/N=C/c1ccc(Br)s1 | 10.8 | . | -15.7
O=C(CCCCCC(=O)Nc1ccccc1O)N/N=C/c1ccccc1OCCO | 8.2 | . | -11.6
C[C@H]1CN([C@@H](C)CO)C(=O)Cc2cc(NC(=O)Nc3ccc(C(F)(F)F)cc3)ccc2O[C@@H]1CN(C)Cc1ccc2c(c1)OCO2 | -6.9 | . | 17.6
OCc1ccc(COc2ccc3ccncc3c2)cc1 | . | -2.0 | .
C[C@@H]1CN([C@H](C)CO)C(=O)Cc2cc(NC(=O)Nc3ccc(C(F)(F)F)cc3)ccc2O[C@H]1CN(C)S(=O)(=O)c1ccc(Cl)cc1 | -62.0 | . | 32.7
C[C@H]1CN([C@@H](C)CO)C(=O)Cc2cc(NC(=O)Nc3ccccc3)ccc2O[C@H]1CN(C)Cc1ccc2c(c1)OCO2 | 2.9 | . | 2.1
C[C@@H]1CN([C@@H](C)CO)C(=O)c2cccc(NC(=O)Nc3ccc4c(c3)OCO4)c2O[C@@H]1CN(C)Cc1ccc(C(=O)O)cc1 | 2.9 | . | -17.4
Brc1ccc2nc(N3CCCCCC3)nc(NC3CCN(Cc4ccccc4)CC3)c2c1 | . | -0.1 | .
C[C@@H]1CCCCO[C@@H](CN(C)Cc2ccc(C(=O)Nc3ccccc3N)cc2)[C@@H](C)CN([C@H](C)CO)C(=O)c2cc(NS(=O)(=O)c3ccccc3)ccc2O1 | 1.6 | -0.4 | 46.4
CCOc1cccc(/C=N/NC(=O)CCCCC(=O)NO)c1OCC | 80.8* | -0.5 | -6.6
C[C@H]1CN([C@@H](C)CO)C(=O)c2cccc(NC(=O)Nc3cccc4ccccc34)c2O[C@H]1CN(C)Cc1ccc2c(c1)OCO2 | -15.8 | -0.5 | 64.6*
